Data: ChEMBL document CHEMBL4138145, “Cyclic Cystine-Bridged Peptides from the Marine Sponge Clathria basilana Induce Apoptosis in Tumor Cells and Depolarize the Bacterial Cytoplasmic Membrane” (J Nat Prod, 2017)
≈ marks a conversion by molar mass, not a printed value. Calls of active or inactive are those of the source. The rule behind the calls is not given here. Where a SMILES comes first, the peptide text is derived from it. Bridges are numbered along the chain shown (N, C = ends). The star is where a group is joined. X1 = CC(C)[C@H](C)C(=O)*; X2 = C(=C\c1ccccc1)/N*

Key:
[1] = species on record: Homo sapiens; test: Induction of apoptosis in human Jurkat 16 cells assessed as increase in PARP cleavage at 10 uM measured up to 4 to 8 hrs by immuno blot analysis; format: functional, cell-based
[2] = test system: Ramos; test: Induction of apoptosis in human Ramos cells assessed as maximum activation of caspase 3 at 1 uM using Ac-DEVD-AMC as substrate measured after 6 to 7 hrs by immuno blot analysis; format: functional, cell-based
[3] = species on record: Homo sapiens; test: Induction of apoptosis in human Jurkat 16 cells assessed as maximum activation of caspase 3 at 1 uM using Ac-DEVD-AMC as substrate measured after 6 to 7 hrs by immuno blot analysis; format: functional, cell-based
[4] = test system: Ramos; test: Induction of apoptosis in human Ramos cells assessed as increase in PARP cleavage at 10 uM measured up to 4 to 8 hrs by immuno blot analysis; format: functional, cell-based
In short: (§1)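 Ramos cells were exposed for 2–8 h with or without Q-VD-OPh 10 μM; staurosporine 2.5 μM served as positive control. Cells were lysed in Tris/Triton buffer with phosphatase and protease inhibitors. Then 25 μg protein was run on 10% SDS-PAGE and blotted to PVDF for PARP cleavage, with β-actin as loading control.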

[5] = test system: Staphylococcus aureus; test: Disruption of inner membrane potential in Staphylococcus aureus NCTC 8325 at 0.2 uM measured after 30 to 60 mins by DiOC2(3) dye based fluorescence assay; format: functional, organism-based
In short: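 S. aureus NCTC 8325 grown to exponential phase in LB, resuspended in PBS at OD600 0.5, and loaded with 30 μM DiOC2(3) for 15 min before compound addition. Fluorescence read 30 and 60 min later: excitation 485 nm, emission 530 nm (green) and 630 nm (red). Controls were CCCP 5 μM and DMSO. Two runs on different days with independent cultures.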

[6] = test system: Bacillus subtilis; test: Induction of DNA damage in Bacillus subtilis isolate 1S34 assessed as increase in yorB promoter activity at 20 nmol after 14 to 18 hrs by beta-galactosidase reporter gene assay; format: functional, organism-based
In short: (§2)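 Agar-based β-galactosidase promoter-reporter assay. B. subtilis 1S34 grown to stationary phase in LB with spectinomycin 50 μg/mL, then set at 3 × 10^7 CFU/mL in LB soft agar (0.7%) containing X-Gal 150 μg/mL. Test compounds spotted at 20 nmol; reference antibiotics given on paper discs (5–30 μg). Plates read for promoter induction after 14–18 h at 30 °C.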

[7] = test system: Klebsiella aerogenes; test: Antimicrobial activity against Enterobacter aerogenes after 16 to 20 hrs by broth micro dilution method; format: functional, organism-based
In short: (§3)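 Broth microdilution per CLSI in cation-adjusted Mueller-Hinton broth. Inoculum made by direct colony suspension, 5 × 10^5 CFU/mL final, added to serial 2-fold compound dilutions. Plates kept 16–20 h at 37 °C in ambient air. MIC is the lowest concentration with no visible growth. Strains are ATCC CLSI quality-control strains; A. baumannii 09987 is a Bonn clinical isolate.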

[8] = test system: Klebsiella pneumoniae; test: Antimicrobial activity against Klebsiella pneumoniae after 16 to 20 hrs by broth micro dilution method; format: functional, organism-based; in short: as §3
[9] = test system: Ramos; test: Induction of apoptosis in human Ramos cells assessed as activation of caspase 3 at 10 uM using Ac-DEVD-AMC as substrate measured up to 4 hrs by immuno blot analysis; format: functional, cell-based
[10] = test system: Acinetobacter baumannii; test: Antimicrobial activity against Acinetobacter baumannii isolate 09987 after 16 to 20 hrs by broth micro dilution method; format: functional, organism-based; in short: as §3
[11] = test system: Bacillus subtilis; test: Induction of translation arrest in Bacillus subtilis isolate 1S34 assessed as increase in bmrC promoter activity at 20 nmol after 14 to 18 hrs by beta-galactosidase reporter gene assay; format: functional, organism-based
[12] = species on record: Homo sapiens; test: Induction of apoptosis in human Jurkat 16 cells assessed as activation of caspase 3 at 1 uM using Ac-DEVD-AMC as substrate measured up to 4 hrs by […]; format: functional, cell-based
[13] = test system: Bacillus subtilis; test: Induction of cell envelope stress in Bacillus subtilis isolate 1S34 assessed as increase in liaI promoter activity at 20 nmol after 14 to 18 hrs by beta-galactosidase reporter gene assay; format: functional, organism-based; in short: as §2
[14] = test system: HL-60; test: Cytotoxicity against human HL60 cells assessed as reduction in cell viability after 24 hrs by MTT assay; format: functional, cell-based; details: HL-60, 24 h
In short: (§4)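 Suspension cells at 5 × 10^5 cells/mL, exposed 24 h to varying compound concentrations; 0.1% v/v DMSO as negative control. MTT added to 1 mg/mL final for 60 min, cells pelleted, formazan extracted in DMSO for 25 min at rt, A570 read with 650 nm reference. Viability relative to DMSO set at 100%; IC50 from fitted curves.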

[15] = test system: Ramos; test: Induction of apoptosis in human Ramos cells assessed as maximum activation of caspase 3 at 10 uM using Ac-DEVD-AMC as substrate measured after 6 to 7 hrs by immuno blot analysis; format: functional, cell-based
[16] = test system: Ramos; test: Induction of apoptosis in human Ramos cells assessed as activation of caspase 3 at 1 uM using Ac-DEVD-AMC as substrate measured up to 4 hrs by immuno blot analysis; format: functional, cell-based
[17] = test system: Bacillus subtilis; test: Induction of cell envelope stress in Bacillus subtilis isolate 1S34 assessed as increase in ypuA promoter activity at 20 nmol after 14 to 18 hrs by beta-galactosidase reporter gene assay; format: functional, organism-based; in short: as §2
[18] = test system: NOMO-1; test: Cytotoxicity against human NOMO1 cells assessed as reduction in cell viability after 24 hrs by MTT assay; format: functional, cell-based; details: NOMO-1, 24 h; in short: as §4
[19] = species on record: Homo sapiens; test: Induction of apoptosis in human Jurkat 16 cells assessed as maximum activation of caspase 3 at 10 uM using Ac-DEVD-AMC as substrate measured after 6 to 7 hrs by immuno blot analysis; format: functional, cell-based
[20] = test system: Escherichia coli; test: Antimicrobial activity against Escherichia coli after 16 to 20 hrs by broth micro dilution method; format: functional, organism-based; in short: as §3
[21] = test system: Bacillus subtilis; test: Induction of RNA damage in Bacillus subtilis isolate 1S34 assessed as increase in helD promoter activity at 20 nmol after 14 to 18 hrs by beta-galactosidase reporter gene assay; format: functional, organism-based; in short: as §2
[22] = test system: MEF; test: Inhibition of autophagy in mouse MEF expressing mCitrine-hLC3B assessed as reduction in amino acid starvation-induced degradation of LC3 at 10 uM after 4 hrs by flow cytometry; format: functional, cell-based
In short: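 MEFs stably expressing mCitrine-hLC3B were held 4 h in full medium or EBSS starvation medium with 10 μM compound; bafilomycin A1 10 nM was the inhibition control. Cells were trypsinized, washed and read by flow cytometry for median mCitrine fluorescence. Values normalized to DMSO-treated full-medium cells; mean ± SD of 3 independent analyses; Student's t test.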

[23] = test system: Enterococcus faecium; test: Antimicrobial activity against vancomycin-resistant Enterococcus faecium isolate BM 4147-1 after 16 to 20 hrs by broth micro dilution method; format: functional
[24] = test system: A2780; test: Cytotoxicity against human A2780 cells assessed as reduction in cell viability after 72 hrs by MTT assay; format: functional, cell-based; details: A2780, 72 h
In short: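 A2780 ovarian carcinoma cells were grown in RPMI-1640 with 10% FBS, penicillin and streptomycin, about 9000 cells/well, preincubated overnight. Increasing compound concentrations were applied for 72 h, then MTT was added. Absorbance read at 544 nm minus the 690 nm reference.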

[25] = species on record: Homo sapiens; test: Induction of apoptosis in human Jurkat 16 cells assessed as activation of caspase 3 at 10 uM using Ac-DEVD-AMC as substrate measured up to 4 hrs by immuno blot analysis; format: functional, cell-based
[26] = test system: Staphylococcus aureus; test: Antimicrobial activity against Staphylococcus aureus after 16 to 20 hrs by broth micro dilution method; format: functional; in short: as §3
[27] = test system: Ramos; test: Induction of apoptosis in human Ramos cells assessed as PARP cleavage at 10 uM cotreated with pan-caspase inhibitor QVD-OPh measured after 2 to 8 hrs by Western blot analysis; format: functional, cell-based; in short: as §1
[28] = test system: Mycobacterium tuberculosis; test: Antimicrobial activity against Mycobacterium tuberculosis H37Rv up to 100 uM after 5 days by resazurin dye based assay; format: functional, organism-based
In short: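 M. tuberculosis H37Rv was grown aerobically at 37 °C in Middlebrook 7H9 with ADS enrichment, 0.5% glycerol and 0.05% tyloxapol, then precultured to log phase (OD600 0.5−1). Cells were seeded at 1 × 10^5 per well on 2-fold dilutions over 100−0.78 μM and held 5 days at 37 °C. Resazurin was added for 16 h at ambient temperature, then cells were formalin-fixed and fluorescence read (ex 540, em 590 nm). Growth is relative to rifampicin (0%) and DMSO (100%).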

[29] = Cytotoxicity against human Jurkat 16 cells assessed as reduction in cell viability after 24 hrs by MTT assay; format: functional, cell-based; in short: as §4
[30] = test system: Pseudomonas aeruginosa; test: Antimicrobial activity against Pseudomonas aeruginosa after 16 to 20 hrs by broth micro dilution method; format: functional, organism-based; in short: as §3
[31] = test system: Ramos; test: Cytotoxicity against human Ramos cells assessed as reduction in cell viability after 24 hrs by MTT assay; format: functional, cell-based; in short: as §4

CC[C@H](C)[C@@H]1NC(=O)[C@@H](NC(=O)[C@@H](C)C(C)C)CSSC[C@@H](C(=O)N/C=C/c2ccccc2)NC(=O)[C@H]([C@@H](C)CC)NC(=O)[C@H]([C@@H](C)CC)NC(=O)[C@H]([C@@H](C)CC)NC1=O (X1-CIIIIC-X2; disulfide 1-6)
Activity [1]: Active | Activity [2]: inactive | Activity [3]: inactive | Activity [4]: Active | Activity [5]: Active | Activity [6]: inactive | Activity [7]: inactive | Activity [8]: inactive | Activity [9]: Active | Activity [10]: inactive | Activity [11]: inactive | Activity [12]: inactive | Activity [13]: Active | IC50 [14]: 28 µM | Activity [15]: Active | Activity [16]: inactive | Activity [17]: Active | IC50 [18]: 10 µM | Activity [19]: Active | Activity [20]: inactive | Activity [21]: inactive | inhibition [22]: inactive | MIC [23]: 12 µM (≈ 10.5 µg/mL) | IC50 [24]: 2.6 µM | Activity [25]: Active | MIC [26]: 6.2 µM (≈ 5.42 µg/mL) | Activity [27]: inactive | Activity [28]: inactive | IC50 [29]: 4.6 µM | Activity [30]: inactive | IC50 [31]: 5.9 µM
